Test system: HEK-293T
Experiment: Multiplex assay against HEK293T;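 as to Population Tubulin-Different-Phenotype (%): share of the cells with healthy nuclei that show this phenotype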
Type: toxicity, cell-based
Conditions: human
Procedure, shortened: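 Per cents of healthy-nucleus cells form the tubulin, mitochondrial-mass and membrane-permeability phenotype values. Live cells were stained at seeding with Hoechst33342, BioTracker Green Microtubule Cytoskeleton Dye, MitoTracker Red and Annexin V Alexa Fluor 680. After compound addition they were imaged on a CQ1 microscope at 37°C and 5% CO2, and CellPathfinder machine-learning gating split them into Hoechst high-intensity objects or normal cells, normal cells into healthy, pyknosed or fragmented nuclei, and pyknosed cells into mitotic or apoptotic.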

[1] = 12 h, 1 µM, compound concentration 1 uM, replicate 1
[2] = 12 h, 1 µM, compound concentration 1 uM, replicate 2
[3] = 12 h, 10 µM, compound concentration 10 uM, replicate 1
[4] = 12 h, 10 µM, compound concentration 10 uM, replicate 2
[5] = 24 h, 1 µM, compound concentration 1 uM, replicate 1
[6] = 24 h, 1 µM, compound concentration 1 uM, replicate 2
[7] = 24 h, 10 µM, compound concentration 10 uM, replicate 1
[8] = 24 h, 10 µM, compound concentration 10 uM, replicate 2
[9] = 48 h, 1 µM, compound concentration 1 uM, replicate 1
[10] = 48 h, 1 µM, compound concentration 1 uM, replicate 2
[11] = 48 h, 10 µM, compound concentration 10 uM, replicate 1
[12] = 48 h, 10 µM, compound concentration 10 uM, replicate 2

## O=C(Nc1ccc(-n2nc(-c3cccnc3)cc2C(F)(F)F)cn1)c1ccc(-c2ccccc2)c(F)c1 [BI 2049]
[1]
  Population Apoptotic (%): 46%
  Population Fragmented Nuclei (%): 22%
  Population Healthy Nuclei (%): 24%
  Population Hoechst High Intensity Objects (%): 21%
  Population Membrane Permeable-Phenotype (%): 0%
  Population Mitochondria Different-Phenotype (%): 60%
  Population Mitotic Cells (%): 53%
  Population Normal (%): 78%
  Population Pyknosed Nuclei (%): 53%
  Population Tubulin-Different-Phenotype (%): 10%
  Total Cell Count: 147
[2]
  Population Apoptotic (%): 3%
  Population Fragmented Nuclei (%): 11%
  Population Healthy Nuclei (%): 37%
  Population Hoechst High Intensity Objects (%): 2%
  Population Membrane Permeable-Phenotype (%): 3%
  Population Mitochondria Different-Phenotype (%): 8%
  Population Mitotic Cells (%): 96%
  Population Normal (%): 97%
  Population Pyknosed Nuclei (%): 51%
  Population Tubulin-Different-Phenotype (%): 1%
  Total Cell Count: 166
[3]
  Population Apoptotic (%): 63%
  Population Fragmented Nuclei (%): 12%
  Population Healthy Nuclei (%): 23%
  Population Hoechst High Intensity Objects (%): 11%
  Population Membrane Permeable-Phenotype (%): 3%
  Population Mitochondria Different-Phenotype (%): 90%
  Population Mitotic Cells (%): 36%
  Population Normal (%): 88%
  Population Pyknosed Nuclei (%): 64%
  Population Tubulin-Different-Phenotype (%): 65%
  Total Cell Count: 254
[4]
  Population Apoptotic (%): 12%
  Population Fragmented Nuclei (%): 5%
  Population Healthy Nuclei (%): 47%
  Population Hoechst High Intensity Objects (%): 3%
  Population Membrane Permeable-Phenotype (%): 9%
  Population Mitochondria Different-Phenotype (%): 15%
  Population Mitotic Cells (%): 88%
  Population Normal (%): 96%
  Population Pyknosed Nuclei (%): 47%
  Population Tubulin-Different-Phenotype (%): 13%
  Total Cell Count: 276
[5]
  Population Apoptotic (%): 65%
  Population Fragmented Nuclei (%): 25%
  Population Healthy Nuclei (%): 30%
  Population Hoechst High Intensity Objects (%): 26%
  Population Membrane Permeable-Phenotype (%): 6%
  Population Mitochondria Different-Phenotype (%): 59%
  Population Mitotic Cells (%): 34%
  Population Normal (%): 73%
  Population Pyknosed Nuclei (%): 43%
  Population Tubulin-Different-Phenotype (%): 31%
  Total Cell Count: 143
[6]
  Population Apoptotic (%): 12%
  Population Fragmented Nuclei (%): 7%
  Population Healthy Nuclei (%): 73%
  Population Hoechst High Intensity Objects (%): 4%
  Population Membrane Permeable-Phenotype (%): 3%
  Population Mitochondria Different-Phenotype (%): 6%
  Population Mitotic Cells (%): 87%
  Population Normal (%): 95%
  Population Pyknosed Nuclei (%): 19%
  Population Tubulin-Different-Phenotype (%): 4%
  Total Cell Count: 212
[7]
  Population Apoptotic (%): 60%
  Population Fragmented Nuclei (%): 12%
  Population Healthy Nuclei (%): 27%
  Population Hoechst High Intensity Objects (%): 13%
  Population Membrane Permeable-Phenotype (%): 3%
  Population Mitochondria Different-Phenotype (%): 82%
  Population Mitotic Cells (%): 39%
  Population Normal (%): 86%
  Population Pyknosed Nuclei (%): 60%
  Population Tubulin-Different-Phenotype (%): 53%
  Total Cell Count: 266
[8]
  Population Apoptotic (%): 5%
  Population Fragmented Nuclei (%): 6%
  Population Healthy Nuclei (%): 64%
  Population Hoechst High Intensity Objects (%): 2%
  Population Membrane Permeable-Phenotype (%): 6%
  Population Mitochondria Different-Phenotype (%): 14%
  Population Mitotic Cells (%): 94%
  Population Normal (%): 97%
  Population Pyknosed Nuclei (%): 29%
  Population Tubulin-Different-Phenotype (%): 23%
  Total Cell Count: 339
[9]
  Population Apoptotic (%): 54%
  Population Fragmented Nuclei (%): 27%
  Population Healthy Nuclei (%): 35%
  Population Hoechst High Intensity Objects (%): 18%
  Population Membrane Permeable-Phenotype (%): 2%
  Population Mitochondria Different-Phenotype (%): 20%
  Population Mitotic Cells (%): 46%
  Population Normal (%): 81%
  Population Pyknosed Nuclei (%): 37%
  Population Tubulin-Different-Phenotype (%): 14%
  Total Cell Count: 166
[10]
  Population Apoptotic (%): 11%
  Population Fragmented Nuclei (%): 7%
  Population Healthy Nuclei (%): 83%
  Population Hoechst High Intensity Objects (%): 2%
  Population Mitochondria Different-Phenotype (%): 3%
  Population Mitotic Cells (%): 88%
  Population Normal (%): 97%
  Population Pyknosed Nuclei (%): 8%
  Population Tubulin-Different-Phenotype (%): 6%
  Total Cell Count: 420
[11]
  Population Apoptotic (%): 55%
  Population Fragmented Nuclei (%): 14%
  Population Healthy Nuclei (%): 28%
  Population Hoechst High Intensity Objects (%): 18%
  Population Membrane Permeable-Phenotype (%): 1%
  Population Mitochondria Different-Phenotype (%): 52%
  Population Mitotic Cells (%): 44%
  Population Normal (%): 81%
  Population Pyknosed Nuclei (%): 56%
  Population Tubulin-Different-Phenotype (%): 40%
  Total Cell Count: 298
[12]
  Population Apoptotic (%): 7%
  Population Fragmented Nuclei (%): 6%
  Population Healthy Nuclei (%): 82%
  Population Hoechst High Intensity Objects (%): 2%
  Population Membrane Permeable-Phenotype (%): 5%
  Population Mitochondria Different-Phenotype (%): 4%
  Population Mitotic Cells (%): 92%
  Population Normal (%): 97%
  Population Pyknosed Nuclei (%): 10%
  Population Tubulin-Different-Phenotype (%): 21%
  Total Cell Count: 633
